# Columns and labels:
# [1] = Selectivity index, ratio of CC50 for human HepG2 cells to IC50 for chloroquine, pyrimethamine, and proguanil-resistant Plasmodium falciparum K1; assay type: functional
# Procedure, shortened: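 SI = HepG2 CC50 / K1 IC50. The read-out was MTT for 2 h, formazan dissolved in DMSO, A570 with 630 nm reference. Viability is expressed as % of untreated control, CC50 taken from the dose-response curve. The IC50 is from the SYBR Green K1 assay.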
# [2] = Cytotoxicity against human HepG2 cells after 72 hrs by MTT assay; assay type: cell-based
# Procedure, shortened: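 Cells seeded in RPMI with 10% foetal bovine serum, L-glutamine, penicillin/streptomycin, 37 °C, 6% CO₂; after 24 h, compound dilutions added for 72 h. MTT (5 mg/mL in PBS) added 2 h at 37 °C, formazan dissolved in DMSO, absorbance 570 nm (reference 630 nm). Viability as percent of untreated cells; CC50 from dose–response curve; mean of three independent experiments.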
# Plasmodium falciparum = assay: Antiplasmodial activity against chloroquine, pyrimethamine, and proguanil-resistant Plasmodium falciparum K1 infected in human A+ erythrocytes after 72 hrs by SYBR Green-I fluorescence-based method; assay type: functional, organism-based; conditions: K1, 72 h
# Procedure, shortened: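 Ring-stage cultures (5% sorbitol synchronised), maintained in A+ human erythrocytes with RPMI/HEPES/NaHCO3/10% A+ serum under 5% O2, 5% CO2. Assay at 2% haematocrit, 1% parasitaemia, graded compound concentrations, 72 h at 37 °C in triplicate. IC50 by nonlinear regression, mean of three independent experiments.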
# Toxoplasma gondii = assay: Antimicrobial activity against tachyzoites of Toxoplasma gondii expressing PRU-beta-Gal gene infected in HFF after 72 hrs by colorimetric microtiter assay; assay type: functional, organism-based
Compound,Ratio CC50/IC50 [1],CC50 at 72 h [2] [µM],IC50 (Plasmodium falciparum) [µM],IC50 (Toxoplasma gondii) [µM]
ClC(Cl)(Cl)c1nc(Sc2ccccc2)c2ccccc2n1,18.4,35,1.9,–
Clc1ccccc1Sc1nc(C(Cl)(Cl)Cl)nc2ccccc12,9.3,26,2.8,–
Clc1cccc(Sc2nc(C(Cl)(Cl)Cl)nc3ccccc23)c1,7.3,16,2.2,–
Fc1ccccc1Sc1nc(C(Cl)(Cl)Cl)nc2ccccc12,12.2,28,2.3,–
Fc1cccc(Sc2nc(C(Cl)(Cl)Cl)nc3ccccc23)c1,8.2,15.5,1.9,–
Fc1ccc(Sc2nc(C(Cl)(Cl)Cl)nc3ccccc23)cc1,>25,> 30,1.2,–
FC(F)(F)c1ccccc1Sc1nc(C(Cl)(Cl)Cl)nc2ccccc12,11.2,28,2.5,–
FC(F)(F)c1cccc(Sc2nc(C(Cl)(Cl)Cl)nc3ccccc23)c1,8,17.5,2.2,–
FC(F)(F)c1ccc(Sc2nc(C(Cl)(Cl)Cl)nc3ccccc23)cc1,13,13,1,–
Cc1ccccc1Sc1nc(C(Cl)(Cl)Cl)nc2ccccc12,7.4,52,7,–
Cc1cccc(Sc2nc(C(Cl)(Cl)Cl)nc3ccccc23)c1,18.4,35,1.9,–
Cc1ccc(Sc2nc(C(Cl)(Cl)Cl)nc3ccccc23)cc1,>19,> 30,1.6,–
COc1ccccc1Sc1nc(C(Cl)(Cl)Cl)nc2ccccc12,8.2,32,3.9,–
COc1cccc(Sc2nc(C(Cl)(Cl)Cl)nc3ccccc23)c1,6,12,2,–
COc1ccc(Sc2nc(C(Cl)(Cl)Cl)nc3ccccc23)cc1,>3.2,> 8,2.5,–
Clc1ccc(Sc2nc(C(Cl)(Cl)Cl)nc3ccccc23)c(Cl)c1,12.1,18.2,1.5,–
Clc1ccc(Sc2ncnc3ccccc23)cc1,3.8,16.7,4.4,–
FC(F)(F)c1nc(Sc2ccc(Cl)cc2)c2ccccc2n1,–,> 15,> 15,–
Clc1nc(C(Cl)(Cl)Cl)nc2ccccc12,>2.3,> 125,–,–
C[C@H]1c2cccc(O)c2C(=O)C2=C(O)[C@]3(O)C(=O)C(C(N)=O)=C(O)[C@@H](N(C)C)[C@@H]3[C@@H](O)[C@@H]21.O [DOXYCYCLINE],4,–,5,–
CCc1nc(N)nc(N)c1-c1ccc(Cl)cc1 [PYRIMETHAMINE],–,–,–,0.8
